This passage reports IC50, Kd and KA results from ChEMBL document CHEMBL3351841, “Differential modes of peptide binding onto replicative sliding clamps from various bacterial origins” (J Med Chem, 2014).

For orientation: IC50 means the concentration at which inhibition is half-maximal. Usually Kd stands for the concentration at which binding is half-saturated. A higher Kd goes with lower affinity.

Where a SMILES comes first, the peptide text is derived from it. [ ]: non-standard residue; d: D form. Phe(3,4-Cl2) = N[C@@H](Cc1ccc(Cl)c(Cl)c1)C(=O)O; Cha = N[C@@H](CC1CCCCC1)C(=O)O

Test [1] can be described thus: Binding affinity to Escherichia coli DNA sliding clamp protein expressed in Escherichia coli BL21(DE3) pLys by SPR assay. The gist of the method: (§1)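 Competition SPR at 25 °C in Hepes 10 mM pH 7.4, 0.15 M NaCl, 3 mM EDTA. Clamp (0.25 μM) was preincubated with challenger peptide (1.5 nM to 100 μM), then injected over a chip carrying immobilized P1 peptide (Pol IV C-terminal heptamer). IC50 was taken from inhibition of clamp/P1 binding.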
On the technique in general: In SPR one partner is held on a chip, and binding of the other changes the refractive index at the surface.

Test [2] is described as follows: Binding affinity to Escherichia coli DNA sliding clamp protein expressed in Escherichia coli BL21(DE3) pLys at 25 degC by ITC assay. The gist of the method: (§2)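 iTC200 calorimetry at 25 °C. Peptide (200–600 μM) was titrated in 2 μL injections into clamp (20–60 μM), with peptide/SC ratio 10, in 10 mM Hepes pH 7.4, 0.15 M NaCl, 3 mM EDTA. Data were corrected against peptide-into-buffer controls and fit for N, KD, ΔH and ΔS. At least two experiments.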
(In ITC the heat of successive injections is recorded.)

Test [3] in a line: Binding affinity to Pseudomonas aeruginosa DNA sliding clamp protein expressed in Escherichia coli BL21(DE3) pLys by SPR assay. The gist of the method: as §1
The nature of test [4]: Binding affinity to Pseudomonas aeruginosa DNA sliding clamp protein expressed in Escherichia coli BL21(DE3) pLys at 25 degC by ITC assay. The gist of the method: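 His-tagged P. aeruginosa (PAO1) dnaN clamp from pET-15b, IPTG 0.1 mM at 28 °C overnight; Ni-NTA then MonoQ purified, ultracentrifuged. Peptide (200–600 μM) titrated in 2 μL injections into clamp (20–60 μM), peptide/clamp ratio 10, in 10 mM Hepes pH 7.4, 0.15 M NaCl, 3 mM EDTA. Heat of peptide into buffer subtracted; KD, N, ΔH, ΔS fitted; at least two runs.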

A short description of test [5]: Binding affinity to Mycobacterium tuberculosis DNA sliding clamp protein expressed in Escherichia coli BL21(DE3) pLys by SPR assay. The gist of the method:
(§3)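 SPR competition at 25 °C in Hepes 10 mM pH 7.4, 0.15 M NaCl, 3 mM EDTA. Clamp (0.25 μM) preincubated with challenger peptide (1.5 nM to 100 μM), then injected over a chip loaded with P1 peptide. IC50 taken from inhibition of clamp/P1 binding; at least three independent experiments.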

Test [6] can be described thus: Binding affinity to Mycobacterium tuberculosis DNA sliding clamp protein expressed in Escherichia coli BL21(DE3) pLys at 25 degC by ITC assay. Summed up: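 ITC at 25 °C. Peptide (200−600 μM) titrated in 2 μL injections into clamp (20−60 μM) at a peptide/clamp ratio of 10, in 10 mM Hepes pH 7.4, 0.15 M NaCl, 3 mM EDTA. Corrected using peptide-into-buffer controls. N, KD, ΔH and ΔS fitted; at least two experiments.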

A short description of test [7]: Binding affinity to Bacillus subtilis DNA sliding clamp protein expressed in Escherichia coli BL21(DE3) pLys by SPR assay. Summed up:
as §1

A short description of test [8]: Binding affinity to Staphylococcus aureus DNA sliding clamp protein expressed in Escherichia coli BL21(DE3) pLys by SPR assay. The gist of the method:
as §1

In test [9] the test system is Escherichia coli. As to the kind of experiment: Binding affinity to Escherichia coli DNA sliding clamp protein expressed in Escherichia coli BL21(DE3) pLys assessed as association constant at 25 degC by SPR assay. The gist of the method:
(§4)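 Biacore SPR at 25 °C in 10 mM Hepes pH 7.4, 0.15 M NaCl, 3 mM EDTA. The E. coli Pol IV C-terminal heptamer (P1) was immobilized, and the clamp (Ni-NTA then MonoQ purified) was injected at 0.125–2 μM at 50 μL/min. After background subtraction, data were fit to a 1:1 Langmuir model to give KA.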

Test [10] can be described thus: Binding affinity to Escherichia coli DNA sliding clamp protein expressed in Escherichia coli BL21(DE3) pLys at 25 degC by SPR assay. The gist of the method:
as §1

Test [11] relates to Pseudomonas aeruginosa. As to the kind of experiment: Binding affinity to Pseudomonas aeruginosa DNA sliding clamp protein expressed in Escherichia coli BL21(DE3) pLys assessed as association constant at 25 degC by SPR assay. The gist of the method:
as §4

Test [12] in a line: Binding affinity to Pseudomonas aeruginosa DNA sliding clamp protein expressed in Escherichia coli BL21(DE3) pLys at 25 degC by SPR assay. The gist of the method: as §1
Test [13] deals with Mycobacterium tuberculosis. The test is described as follows: Binding affinity to Mycobacterium tuberculosis DNA sliding clamp protein expressed in Escherichia coli BL21(DE3) pLys assessed as association constant at 25 degC by SPR assay. Summed up:
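Direct SPR binding at 25 °C in 10 mM Hepes pH 7.4, 0.15 M NaCl, 3 mM EDTA. Ni-NTA/MonoQ-purified clamp (0.125−2 μM) injected at 50 μL/min over immobilized P1, the E. coli Pol IV C-terminal heptamer. Background subtracted; 1:1 Langmuir fit gives KA.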

The nature of test [14]: Binding affinity to Mycobacterium tuberculosis DNA sliding clamp protein expressed in Escherichia coli BL21(DE3) pLys at 25 degC by SPR assay. Summed up:
as §3

The subject of test [15] is Bacillus subtilis. As to the kind of experiment: Binding affinity to Bacillus subtilis DNA sliding clamp protein expressed in Escherichia coli BL21(DE3) pLys assessed as association constant at 25 degC by SPR assay. Summed up:
as §4

Test [16] is described as follows: Binding affinity to Bacillus subtilis DNA sliding clamp protein expressed in Escherichia coli BL21(DE3) pLys at 25 degC by SPR assay. The gist of the method:
as §1

For test [17], the system named is Staphylococcus aureus. As to the kind of experiment: Binding affinity to Staphylococcus aureus DNA sliding clamp protein expressed in Escherichia coli BL21(DE3) pLys assessed as association constant at 25 degC by SPR assay. The gist of the method: as §4
Test [18] is described as follows: Binding affinity to Staphylococcus aureus DNA sliding clamp protein expressed in Escherichia coli BL21(DE3) pLys at 25 degC by SPR assay. Summed up:
as §1

Test [19] in a line: Binding affinity to Pseudomonas aeruginosa DNA sliding clamp protein expressed in Escherichia coli BL21(DE3) pLys at 30 degC by ITC assay. The gist of the method: (§5)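 ITC at 30 °C. Peptide (200–600 μM) was injected stepwise (2 μL) into clamp solution (20–60 μM), with peptide/SC ratio 10, in Hepes 10 mM pH 7.4, NaCl 0.15 M, EDTA 3 mM. Peptide-into-buffer controls were subtracted, and N, KD, ΔH and ΔS were derived. Performed at least twice.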

The nature of test [20]: Binding affinity to Bacillus subtilis DNA sliding clamp protein expressed in Escherichia coli BL21(DE3) pLys at 30 degC by ITC assay. The gist of the method:
as §5

A short description of test [21]: Binding affinity to Bacillus subtilis DNA sliding clamp protein expressed in Escherichia coli BL21(DE3) pLys at 25 degC by ITC assay. The gist of the method: as §2
The nature of test [22]: Binding affinity to Staphylococcus aureus DNA sliding clamp protein expressed in Escherichia coli BL21(DE3) pLys at 30 degC by ITC assay. Summed up:
as §5

Test [23] in a line: Binding affinity to Escherichia coli DNA sliding clamp protein expressed in Escherichia coli BL21(DE3) pLys at 30 degC by ITC assay. The gist of the method: as §5

In the case of `CC(=O)N[C@@H](CCC(N)=O)C(=O)N[C@@H](CC1CCCCC1)C(=O)N[C@@H](CC(=O)O)C(=O)N[C@@H](CC(C)C)C(=O)N[C@@H](Cc1ccc(Cl)c(Cl)c1)C(=O)O` (Ac-Q[Cha]DL[Phe(3,4-Cl2)]-OH), the IC50 is 80 nM in test [1]; 140 nM in [3]; 850 nM in [5]; “Not Active” in [7]; “Not Active” in test [8]. Further, the values for the Kd in test [2], in test [4] and in test [6] were 50 nM, 99 nM and 750 nM, respectively.

For the compound H-RQLVLGL-OH, the KA in test [9] came out at 4.2 ×10⁶ /M; in [11] it was 1.7 ×10⁶ /M; in test [13], 4.6 ×10⁶ /M; in [15], 3.5 ×10⁶ /M; in [17], 4.1 ×10⁶ /M. Further, the Kd came to 230 nM in test [10]; 580 nM in test [12]; 240 nM in test [14]; 290 nM in [16]; 250 nM in [18].

Regarding `CC(=O)N[C@@H](CCC(N)=O)C(=O)N[C@@H](CC1CCCCC1)C(=O)N[C@@H](CC(=O)O)C(=O)N[C@@H](CC(C)C)C(=O)N[C@@H](Cc1ccccc1)C(=O)O` (Ac-Q[Cha]DLF-OH), the IC50 in [1] came out at 170 nM; in test [7] (read-out: IC50), 2100 nM; in test [8] (read-out: IC50), 1540 nM. The Kd in [2] amounted to 230 nM; in [19], 640 nM; in test [20], 8200 nM; in [21] it was 12300 nM; in test [22] it was 29000 nM; in test [23], 1000 nM.
